One assay relates to EntB. Particulars: compared with 2,5‐DHB and 3,5‐DHB; ref Khalil & Pawelek, 2009; cited from earlier work.
Assay [1] addresses T1, EntB R196A isochorismatase (Escherichia coli, UniProt P0ADI4, R196A).
T1 sequence (P0ADI4 1-285 R196A): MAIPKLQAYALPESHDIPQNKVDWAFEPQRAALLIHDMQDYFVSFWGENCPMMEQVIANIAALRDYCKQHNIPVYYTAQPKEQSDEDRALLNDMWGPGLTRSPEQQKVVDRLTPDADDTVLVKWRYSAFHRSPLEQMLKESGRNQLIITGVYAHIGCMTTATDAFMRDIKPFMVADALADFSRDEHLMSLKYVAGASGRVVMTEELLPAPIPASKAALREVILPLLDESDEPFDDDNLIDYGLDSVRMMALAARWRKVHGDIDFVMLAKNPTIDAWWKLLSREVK
Nature of the assay: EntB‐LDH coupled isochorismatase activity assay, EntB R196A. In kind it is biochemical. The procedure, abridged: (§1)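 His-tagged EntB (pCA24N, E. coli AG-1, IMAC-purified) at 0.10 μM was preincubated 10 min at RT with 1.50 unit/mL LDH and 350 μM NADH in 50 mM HEPES pH 8.0, 150 mM NaCl, 1 mM TCEP. Substrate was a ~3:2 chorismate:isochorismate mix made with EntC and 5 mM MgCl2 on ice for 20 min, then filtered. It was added at 6.2–73.9 μM, and OD340 loss was followed at 21°C. Test compound was at 0, 100, 250 or 400 μM. Km and Vmax came from Michaelis–Menten fits, and Ki from an Eadie–Hofstee slope replot.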

The target of assay [2] is T2, EntB‐driven EntC reaction (Escherichia coli, UniProt P0ADI4).
T2 sequence (P0ADI4 1-285): T1 sequence (P0ADI4 1-285 R196A) with A196R
Briefly: Isothermal titration microcalorimetry of the EntC–EntB coupled reaction. In kind it is biochemical. Particulars: 313 nM EntC, 1293 nM EntB, 0, 250, 500 μM DHB, 30°C. The gist of the method: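 The sample cell held 313 nM EntC with or without EntB (162–2587 nM). Two injections of 79 μM chorismate were given 10 min apart, stirring at 300 RPM. Integrated heats were corrected for buffer injection and chorismate dilution heats.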
A general note: In ITC the heat of successive injections is recorded.

In assay [3] the target is T3, wild‐type EntB isochorismatase (Escherichia coli, UniProt P0ADI4).
T3 sequence (P0ADI4 1-285): T1 sequence (P0ADI4 1-285 R196A) with A196R
Briefly: EntB‐LDH coupled isochorismatase activity assay, wild-type EntB. Type of assay: biochemical. To be noted: for Isochorismate apparent K m / V max: 0.1 μM EntB. The gist of the method: as §1

The target of assay [4] is T4, apo‐EntB (wild‐type EntB) (Escherichia coli, UniProt P0ADI4).
T4 sequence (P0ADI4 1-285): T1 sequence (P0ADI4 1-285 R196A) with A196R
Briefly: Fluorescence anisotropy binding assay, wild-type EntB. The procedure, abridged:
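The test compound was held at 2 μM and purified protein was titrated in. Buffer was 50 mM HEPES pH 8.0, 150 mM NaCl, 1 mM TCEP, with 10 min preincubation at RT. Anisotropy was read at 21°C (ex 315 nm, em 437 nm, 10 nm slits), G-factor corrected, in triplicate. Apparent KD came from a one-site total-binding fit.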
For orientation: Polarisation of emitted light reports the rotation of a fluorescent probe.

The next assay has as its target T5, EntB variant R196A (Escherichia coli, UniProt P0ADI4, R196A).
T5 sequence (P0ADI4 1-285 R196A): T1 sequence (P0ADI4 1-285 R196A)
Briefly: Fluorescence anisotropy binding assay, EntB R196A. To be noted: EntB R196A titrated into 2.00 μM 2,3‐DHB; apparent K D not determinable (no saturation).

Structures are written as SMILES. Numbering of substitutions follows the chain as printed. Entries after “also recorded” stand apart in the source; their conditions may differ.

As a reminder, the IC50 is the concentration at which inhibition is half-maximal. The Kd is the constant that tells how readily two partners part at equilibrium. High values mean a looser complex, low ones a tighter complex. As for `O=C(O)c1cccc(O)c1O` [2,3‐DHB, 2,3‐dihydroxybenzoic acid], in the assay with EntB, the “quenching of EntB intrinsic fluorescence” value is recorded as “able to specifically quench EntB fluorescence; also recorded: most strongly quenched”. Besides, the IC50 in assay [1] came to 692 µM; in assay [3], 360 µM. For the same molecule, the “effect on heat evolution (integrated reaction heats)” value in assay [2] is “suppression of integrated reaction heats; also recorded: heat evolution decreased in a DHB‐dependent manner”. The results for the “Isochorismate apparent K m” value in assay [3] (100 μM 2,3‐DHB), in assay [3] (250 μM 2,3‐DHB) and in assay [3] (400 μM 2,3‐DHB) were 16.24 ± 1.57 µM, 22.12 ± 3.25 µM and 32.55 ± 0.23 µM, respectively. The figures for the V max in assay [3] (100 μM 2,3‐DHB), in assay [3] (250 μM 2,3‐DHB) and in assay [3] (400 μM 2,3‐DHB) were 5.25 ± 0.17 µM/min, 4.99 ± 0.52 µM/min and 5.33 ± 0.05 µM/min, respectively. Besides, the mode of inhibition result in assay [3] (Eadie–Hofstee plot, linear fits converge at the ordinate) is “competitive inhibition”. This molecule displayed a Kd in assay [4] of 8.95 µM. On EntB variant R196A, the “affinity relative to wild‐type EntB” value is “much lower affinity than wild‐type EntB”.
